What was measured:
[1] = test system: LPS-primed human THP-1 monocytic cells; test: Nigericin-induced pyroptosis, LDH release; assay type: cell-based; conditions: LPS-primed THP-1 cells, 25 µM compound
Method in brief: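 THP-1 cells in Opti-MEM with 0.1% FBS were primed for 4 h with 1 µg/ml ultrapure LPS (E. coli O111:B4). They were then stimulated for 2 h with 5 µM nigericin, with or without 25 µM test compound. LDH release was measured by CytoTox 96 and given as a percentage of maximal release by 0.1% Triton X-100.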

[2] = test system: THP-1 cells expressing FKBP–caspase-11; test: B/B-induced FKBP–caspase-11 pyroptosis, LDH release; assay type: cell-based, human; conditions: FKBP–caspase-11 THP-1 cells, 50 nM B/B, 10 µM compound
Method in brief: (§1)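 Unprimed THP-1 cells stably expressing FKBP–caspase-4 or FKBP–caspase-11 were seeded in Opti-MEM with 0.1% FBS. Cells were dimerised with 50 nM B/B, with or without 10 µM test compound, for the indicated times. LDH in the medium was measured by CytoTox 96 and expressed as a percentage of maximal release by 0.1% Triton X-100.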

[3] = test system: THP-1 cells expressing FKBP–caspase-4; test: B/B-induced FKBP–caspase-4 pyroptosis, LDH release; assay type: cell-based, human; conditions: FKBP–caspase-4 THP-1 cells, 50 nM B/B, 10 µM compound
Method in brief: as §1

| SMILES | nigericin-induced cell lysis (LDH release), in words [1] | cell death induced by caspase-11, in words [2] | cell death induced by caspase-4, in words [3] |
| --- | --- | --- | --- |
| CC(C)(O)c1coc(S(=O)(=O)NC(=O)Nc2c3c(cc4c2CCC4)CCC3)c1 [MCC950] | inhibited |  |  |
| C[C@H](NC(=O)C(=O)Nc1ccccc1C(C)(C)C)C(=O)N[C@@H](CC(=O)O)C(=O)COc1c(F)c(F)cc(F)c1F [Emricasan, N-[2-(1,1-dimethylethyl)phenyl]-2-oxoglycyl-N-[(1S)-1-(carboxymethyl)-2-oxo-3-(2,3,5,6-tetrafluorophenoxy)propyl]-L-alaninamide] | inhibited | inhibited | inhibited |

— article PMC13645671 (Nature, 2026)
